# According to PubChem BioAssay AID624466 (The Scripps Research Institute Molecular Screening Center, 2012):
# Among all 360,000 compounds or so, about 5,400 (1.5%) were called active. Many of the other results were omitted from the sample, so actives are more common in it than they were. Unmarked numbers belong to inactive results.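 The calls were made as follows: active = inhibition above a per-plate cutoff, the mean inhibition of test compounds on that plate plus 3 SD (cut at about 49% in these data); inactive = the rest.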
# Biological target: Trace amine-associated receptor 1 (Homo sapiens) (UniProt Q96RJ0)
# Experiment: blockers of beta-PEA-driven TAAR1 calcium signal – Fluo-8 calcium fluorescence, CHO RD-HGA16 cells, primary screen (AID 624466);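 also: 0% = DMSO plus EC80 beta-PEA response and 100% = DMSO alone without agonist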
# Settings: CHO RD-HGA16 TAAR1, Fluo-8 calcium fluorescence, antagonist; at 3 µM; active compounds read high
# In short: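 Test system – hTAAR1-expressing CHO RD-HGA16 cells, Gα16-coupled · Reagent – β-PEA at EC80 concentration, post-compound challenge · Compound dosing – 3 µM, single point · Timing – 140 s kinetic read after compound, 140 s after agonist · Detection – Fluo-8 intracellular calcium dye fluorescence, real-time kinetic reads · Control set – DMSO and EC80 PEA controls · Repeats – n of 1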
# Sequence of Trace amine-associated receptor 1 (Homo sapiens) (Q96RJ0 whole entry, looked up): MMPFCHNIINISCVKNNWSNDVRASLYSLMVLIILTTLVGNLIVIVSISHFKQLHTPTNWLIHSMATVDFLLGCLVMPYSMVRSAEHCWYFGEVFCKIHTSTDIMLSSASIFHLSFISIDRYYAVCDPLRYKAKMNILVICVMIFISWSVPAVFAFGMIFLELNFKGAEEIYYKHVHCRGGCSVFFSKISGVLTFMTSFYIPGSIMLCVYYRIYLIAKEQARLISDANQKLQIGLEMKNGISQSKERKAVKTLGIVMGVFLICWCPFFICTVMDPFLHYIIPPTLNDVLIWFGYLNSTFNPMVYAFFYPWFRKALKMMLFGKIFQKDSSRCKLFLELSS
row,Compound,inhibition
1,CC(C)(C)NC(=O)c1cccc(NC(=O)Cc2ccc(Br)cc2)c1,-5.95%
2,O=C(NCc1ccccc1)[C@@H]1CCCN1C(=O)[C@H]1CCCN1C(=O)c1cccc(Cl)c1,-3.29%
3,CN[C@H]1C[C@H]2c3[nH]c4c(-c5ccccc5)cccc4c3CCN2C(=O)[C@H]1[C@H](C)O,15.3%
4,O=C(O)c1ccc(S(=O)(=O)c2ccccc2)s1,7.73%
5,COC(=O)c1c(-c2ccc(OC)cc2)c2c(c3c4cc(OC)ccc4n(S(=O)(=O)c4ccc(F)cc4)c13)C(=O)N(C)C2,-12.2%
6,CCCCc1c(-c2ccc(Cl)cc2)ncn1CCc1ccccc1OC,49.6% (active)
7,Cc1nc2ccccc2n1CC(=O)N/N=C/c1cccs1,56.9% (active)
8,COC(=O)[C@@]12C[C@@H](CC(=O)NCc3cccc(C(F)(F)F)c3)C(=O)N(Cc3ccco3)C1=CCC(C)(C)C2,-43.8%
9,Cc1ccc(C)c(NS(=O)(=O)c2c(C)[nH]c(C)c2C(=O)N2CCCCC2)c1,-30.8%
10,C[C@H](O)[C@@H]1C(=O)N2CCc3c([nH]c4ccccc34)[C@@H]2C[C@@H]1N(C)C(=O)Nc1ccc(F)cc1,-21.1%
11,COC(=O)[C@]12C[C@H](CC(=O)NCc3ccccc3)C(=O)N(CCC3=CCCCC3)C1=C[C@H](C(C)(C)C)O[C@@H]2C,-44.8%
12,CC1(C(=O)Nc2cccnc2)Cc2c(-c3ccccc3)ccnc2O1 (configuration not stated),-9.98%
13,C=CCN=C1NC(c2ccccc2)C(C(=O)OC)=C(C)N1Cc1ccc(C(F)(F)F)cc1 (configuration not stated),31.4%
14,COc1ccc(-c2cc(C(=O)N(C)CC(=O)Nc3ccccc3Cl)c3ccccc3n2)cc1OC,73.2% (active)
15,COCc1cc(N2CCN(C(=O)OC(C)(C)C)C[C@@H]2C)ccc1N1CCN(Cc2ccccc2)[C@H](C)C1,-3.16%
16,COC(=O)C[C@H]1C=C[C@@H](NS(=O)(=O)c2ccc(C)cc2)[C@@H](CO)O1,-21.2%
17,CCCCCc1c(-c2ccc(OC)c(OC)c2)ncn1CCc1ccccc1OC,73.9% (active)
18,COc1ccc(-n2c(-c3ccc(Cl)cc3)n[nH]c2=S)c(OC)c1,-24.1%
19,COc1ccccc1CCNS(=O)(=O)c1cn(C)nc1C,-36.9%
20,CC1CCCN(c2cccc3c2S(=O)(=O)N(Cc2ccc(F)cc2)[C@@H](C)[C@H](c2ccccc2)O3)C1 (some centres not stated),-13.7%
21,O=C(Nc1cccc(F)c1)c1coc(=O)c(Br)c1,-5.62%
22,CCOc1ccc(NS(=O)(=O)c2cc(C)c(C)cc2C)cc1,18.6%

row,Compound,inhibition
1,CCC(C)c1ccc(NC(=O)COC(=O)C2CCCC2)cc1 (configuration not stated),5.25%
2,COc1ccc(-c2nc3ccccc3n2CCC(C)C)cc1OC,19.6%
3,CC(C)c1ccc(NC(=O)Cn2ncc3ccccc32)cc1,-7.65%
4,Cc1ccc(CNC(=O)CCS(=O)(=O)c2ccc3c(c2)CC(C)N3C(=O)C2CC2)o1 (configuration not stated),-23.9%
5,Cc1ccc(NC(=O)COC(=O)CNC(=O)c2ccc(Cl)cc2Cl)cc1S(=O)(=O)N1CCOCC1,-20.3%
6,Cc1ccc(-c2cc(=O)[nH]c(NCc3ccccc3)n2)cc1,-9.41%
7,NCCCNC(=S)NCCCN(Cc1ccc(Cl)cc1)c1ccc(Br)cn1,0.12%
8,CC(=O)Nc1ccc(NC(=O)CCN2C(=O)C3CC=CCC3C2=O)cc1 (configuration not stated),-7.1%
9,O=C(NN1C(=O)C2C3C=CC(C4CC34)C2C1=O)c1ccc(Cl)cc1 (configuration not stated),1.86%
10,O=C(COC(=O)Cc1ccccc1F)NCCc1ccccc1,72.9% (active)
11,COc1ccc(NC(=O)CN(C)C(=O)c2cc(C)oc2C)cc1,-28%
12,O=C(Nc1ccc(Cl)cc1)c1cccc(OC(=S)N2CCOCC2)c1,-20.4%
13,COc1ccc(C(=O)Nc2cccc(/C=C(/CCC(=O)O)c3nc4ccccc4s3)c2)cc1,57.2% (active)
14,O=C(COC(=O)c1ccccc1SCC(=O)N1CCCC1)Nc1ccccc1OC(F)F,56.5% (active)
15,O=C(NCCN1CCOCC1)/C(=C/c1ccc(F)cc1)NC(=O)c1ccccc1,1.45%
16,COC(=O)c1c(-c2ccc(OC)cc2)c2c(c3c4ccccc4n(S(=O)(=O)c4ccc(C)cc4)c13)C(=O)N(C)C2,-15.3%
17,COC(=O)c1sc(-c2ccc(C(C)(C)C)cc2)cc1NC(=O)/C=C/C(=O)O,69.3% (active)
18,CCOC(=O)C1=CN(Cc2ccc(Br)cc2)S(=O)(=O)NC1C (configuration not stated),49.1% (active)
19,O=C1[C@@H](c2ccccc2)[C@@H](c2ccccc2)N1c1ccccc1,-22.7%
20,COc1ccccc1N1CC(C(=O)NCCN2C(=O)S/C(=C\c3cccnc3)C2=O)CC1=O (configuration not stated),-4.74%
21,CCOC(=O)[C@]12CCCC=C1N(CCC1=CCCCC1)C(=O)[C@H](CC(=O)NCCCCc1ccccc1)C2,-5.96%
22,Cc1cc(C)nc(SC2CCCCC2NS(=O)(=O)c2ccc(Cl)cc2)n1 (configuration not stated),-8.5%

row,Compound,inhibition
1,COc1ccc(CCNC(=O)c2ccccc2-c2ccccc2C(=O)O)cc1OC,-6.06%
2,O=C(CN1CCSCC1)N/N=C/c1ccc(Cl)cc1,-17.2%
3,C=CCn1c(=O)c2ccccc2n2c(SCC(=O)N3CCCc4ccccc43)nnc12,5.64%
4,O=C1c2ccccc2C(Nc2ccc3c(c2)OCCO3)N1Cc1ccco1 (configuration not stated),60.2% (active)
5,CC(C)c1ccc(C=NNc2ccc([N+](=O)[O-])cn2)cc1,17.1%
6,COC(=O)[C@]12C[C@H](CC(=O)NCc3ccc(OC)c(OC)c3)C(=O)N(Cc3ccccc3)C1=C[C@H](C(C)C)O[C@@H]2C1CC1,-4.52%
7,CN(CCO)C(=O)c1nc[nH]c1C(=O)N(C)Cc1ccccc1,-10.4%
8,Cc1cc2c(nc1C)CCCN2C,0.43%
9,O=C(CN(c1ccc2c(c1)OCCO2)S(=O)(=O)c1ccccc1)Nc1ccc2c(c1)OCO2,54% (active)
10,O=S1(=O)c2c(cccc2N2CCCCC2)O[C@H](COCc2ccccc2)CN1C1CC1,51.8% (active)
11,CC(C)(C)C(c1nc2ccccc2[nH]1)n1c(Cc2csc3ccccc23)nc2ccccc21 (configuration not stated),11.6%
12,CC(=O)Nc1ccc(OCCC[n+]2cccc(C(=O)[O-])c2)cc1,10.6%
13,CC(C)(C)n1nc(C2CC2)c(Br)c1NC(=O)c1ccccc1F,-16.1%
14,Brc1ccc(-c2csc(N/N=C/c3cccnc3)n2)cc1,15.8%
15,CC(=O)Nc1ccc(NC(=O)C(C)OC(=O)c2ccccc2C(=O)c2ccc(Cl)c([N+](=O)[O-])c2)cc1 (configuration not stated),13.5%
16,Cc1ccc(N(C(=O)CC2NC(=O)NC2=O)C2(C(=O)NC3CCCC3)CCCCC2)cc1 (configuration not stated),-7.81%
17,COc1cc(/C=C/C(=O)Nc2ccc(OC)c(S(=O)(=O)N3CCOCC3)c2)ccc1OCC#N,14.8%
18,O=C(Nc1ccc2ccccc2c1)/C(=C\c1ccc2c(c1)OCO2)NC(=O)c1ccco1,12.7%
19,COc1ccc(C2=NOC(Cn3nc(C(=O)NCc4ccc5c(c4)OCO5)cc3-c3ccccc3)C2)cc1 (configuration not stated),59.7% (active)
20,COc1cc(OC)c2c(c1)OC(=O)CC2c1cc(OC)c(OC)c(OC)c1 (configuration not stated),-6.82%
21,Cc1cc(S(=O)(=O)N2CCOCC2)ccc1OCC(=O)Nc1cccc(C(F)(F)F)c1,30.6%
22,O=S(=O)(NCCc1ccccn1)c1cc(Cl)cc(Cl)c1O,-19.9%

row,Compound,inhibition
1,COc1ccc(C(C(=O)NCc2ccccc2)n2c(=O)c(-c3ccccc3)nc3ccccc32)cc1 (configuration not stated),-24.7%
2,COc1cccc(C(=O)NCCS(=O)(=O)NCC2CCCO2)c1 (configuration not stated),4.1%
3,NC(=O)c1ncn([C@@H]2O[C@H](C(=O)O)[C@@H](O)[C@H]2O)n1,-11.9%
4,CC(C)(C)SCCNC(=O)c1cccc([N+](=O)[O-])c1,-20.6%
5,CCCCCc1c(-c2cccc(Br)c2)ncn1CCc1ccccc1OC,43.2%
6,Cc1ccc(/C=N/NC(=O)C2=NNC(c3ccccc3)(c3ccccc3)C2)c(O)c1,0.27%
7,Cc1cc(C(=O)N2CCN(c3ccccn3)CC2)c(C)o1,1.13%
8,O=C(NNc1c2ccccc2nc2ccccc12)c1cc2ccccc2cc1O,65.3% (active)
9,Cc1ccc(NC(=O)CN(C)C(=O)Cn2nnc(-c3ccccc3)n2)cc1,-1.85%
10,O=C(NNS(=O)(=O)c1ccc(F)cc1)C1CCCCC1,-20.9%
11,O=C(NN=Cc1ccc2c(c1)CCC2)c1ccccc1O,10.7%
12,Cc1ccccc1NC(=S)NC(=O)Cc1ccc(Cl)cc1,91.6% (active)
13,CC(C)(CCl)C(=O)Nc1ccc(Sc2ccc(F)cc2)cc1,57.9% (active)
14,C[C@@H]1ON(C)[C@H]2C[C@H]3c4cc(N5CCOCC5)ccc4CCN3C[C@@H]12,-3.17%
15,CCOC(=O)c1cc2c(ccn2C)n1CC(=O)N1CCC(C)CC1,-7.37%
16,O=C(N/N=C/c1ccc(Cl)c(Cl)c1)c1ccc2nc[nH]c2c1,63.3% (active)
17,O=C(COC(=O)c1ccc(S(=O)(=O)N2CCc3ccccc3C2)cc1)NC(=O)NCc1ccco1,0.28%
18,CC1(C)OC(=O)C2=C(C[C@@H](C3CC3)O[C@H]2CCc2cccc(Cl)c2)O1,-4.58%
19,CN(C(=O)COC(=O)CCCc1c[nH]c2ccccc12)c1c(N)n(Cc2ccccc2)c(=O)[nH]c1=O,2.09%
20,C=CC[C@@H](CC(=O)N[C@H](CO)Cc1ccccc1)C(=O)N[C@@H](COC(=O)[C@@H](CC=C)Cc1ccc(F)cc1)Cc1c[nH]c2ccccc12,9.92%
21,COCCNC(=O)c1cc2c(Br)ccc(Br)c2nc1N,-4.31%
